Calls of active or inactive are those of the source. No cut-off for these calls is given here.
Assays:
[1] = target: T1, Urokinase-type plasminogen activator (Homo sapiens, UniProt P00749)
Coagulation factor X [2] = target: T2, Coagulation factor X (Homo sapiens, UniProt P00742); assay: Inhibition of factor 10a at 62 uM
[3] = target: T1, Urokinase-type plasminogen activator; remark: listed apart in the source
Prothrombin [4] = target: T3, Prothrombin (Homo sapiens, UniProt P00734); assay: Inhibition of human thrombin
In short: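 Human plasma thrombin was assayed at 37 °C in Tris pH 8.3. […] Initial rate was read at 405 nm, in duplicate. IC50 was obtained from a four-parameter logistic fit.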

Coagulation factor X [5] = target: T2, Coagulation factor X; assay: Inhibition of factor 10a
In short: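 Human factor Xa (FX activated with Russell's viper venom) at about 5 mU was preincubated with inhibitor (0–250 µM final) for 15 min at 37 °C. […] IC50 came from a four-parameter logistic fit.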

[6] = target: Tissue-type plasminogen activator (Homo sapiens, UniProt P00750); assay: Inhibition of human recombinant tPA
Tissue-type plasminogen activator, sequence (P00750 whole entry): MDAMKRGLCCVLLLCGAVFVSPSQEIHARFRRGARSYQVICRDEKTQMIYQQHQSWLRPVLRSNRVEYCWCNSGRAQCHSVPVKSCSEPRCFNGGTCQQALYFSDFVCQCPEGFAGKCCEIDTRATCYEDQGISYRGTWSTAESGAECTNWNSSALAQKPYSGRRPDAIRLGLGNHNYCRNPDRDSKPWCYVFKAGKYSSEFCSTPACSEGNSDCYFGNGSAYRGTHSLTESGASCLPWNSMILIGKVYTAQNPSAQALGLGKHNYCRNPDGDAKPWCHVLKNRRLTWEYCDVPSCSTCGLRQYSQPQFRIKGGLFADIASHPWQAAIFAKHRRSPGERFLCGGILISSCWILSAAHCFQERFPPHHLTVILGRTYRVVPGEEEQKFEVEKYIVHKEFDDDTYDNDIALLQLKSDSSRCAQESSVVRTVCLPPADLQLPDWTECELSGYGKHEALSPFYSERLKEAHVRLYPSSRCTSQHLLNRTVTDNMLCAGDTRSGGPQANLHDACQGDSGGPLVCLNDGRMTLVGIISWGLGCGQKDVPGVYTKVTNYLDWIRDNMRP

Plasminogen = Plasminogen (Homo sapiens, UniProt P00747); assay: Inhibition of human plasmin
Plasminogen, sequence (P00747 97-580 limits assumed): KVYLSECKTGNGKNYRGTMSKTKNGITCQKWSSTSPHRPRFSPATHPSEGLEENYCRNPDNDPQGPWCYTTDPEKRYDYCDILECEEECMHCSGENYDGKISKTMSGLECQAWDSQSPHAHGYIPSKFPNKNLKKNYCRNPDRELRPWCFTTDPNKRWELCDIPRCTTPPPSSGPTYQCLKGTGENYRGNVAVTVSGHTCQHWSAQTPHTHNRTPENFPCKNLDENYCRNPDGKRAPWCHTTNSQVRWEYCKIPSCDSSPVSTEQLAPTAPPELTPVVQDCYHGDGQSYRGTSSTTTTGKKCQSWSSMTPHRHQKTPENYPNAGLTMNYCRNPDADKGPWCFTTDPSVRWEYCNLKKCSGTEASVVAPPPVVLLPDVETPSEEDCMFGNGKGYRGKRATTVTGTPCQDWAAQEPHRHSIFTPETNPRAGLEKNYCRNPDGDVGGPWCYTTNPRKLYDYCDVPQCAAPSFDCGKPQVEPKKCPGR
Plasminogen, sequence (P00747 581-810 limits assumed): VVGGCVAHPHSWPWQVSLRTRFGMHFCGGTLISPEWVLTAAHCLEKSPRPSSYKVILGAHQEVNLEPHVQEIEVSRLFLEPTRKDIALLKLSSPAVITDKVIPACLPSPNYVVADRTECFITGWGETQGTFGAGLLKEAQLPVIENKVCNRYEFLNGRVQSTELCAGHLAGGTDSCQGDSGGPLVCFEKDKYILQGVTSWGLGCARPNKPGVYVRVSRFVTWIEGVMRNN
In short: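 Plasmin from human plasma at about 5 mU was preincubated with inhibitor (0–250 µM final) for 15 min at 37 °C. Substrate was S-2366 at 580 µM in Tris pH 7.4. Initial rate was read at 405 nm, in duplicate. IC50 came from a four-parameter logistic fit.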

Homo sapiens [7] = species: Homo sapiens; assay: Selectivity index, ratio of IC50 for human plasmin to IC50 for human uPA
In short: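 Selectivity index is IC50(plasmin)/IC50(uPA). Plasmin: human plasma-derived, about 5 mU, 580 µM S-2366, Tris pH 7.4. uPA: human, about 1 mU, 250 µM S-2444, 50 mM Tris pH 8.8. Both had 15 min preincubation at 37 °C, 405 nm initial rates in duplicate, and a four-parameter logistic fit.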

Homo sapiens [8] = species: Homo sapiens; assay: Selectivity index, ratio of IC50 for human recombinant tPA to IC50 for human uPA
Homo sapiens [9] = species: Homo sapiens; assay: Selectivity index, ratio of IC50 for human thrombin to IC50 for human uPA
In short: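 Selectivity index is IC50(thrombin)/IC50(uPA). Thrombin: human plasma-derived, about 5 mU, 580 µM S-2366, Tris pH 8.3. uPA: human, about 1 mU, 250 µM S-2444, 50 mM Tris pH 8.8. Both had 15 min preincubation at 37 °C, 405 nm initial rates in duplicate, and a four-parameter logistic fit.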

Homo sapiens [10] = species: Homo sapiens; assay: Selectivity index, ratio of IC50 for human factor 10a to IC50 for human uPA
Coagulation factor X [11] = target: T2, Coagulation factor X; assay: Inhibition of factor 10a at 250 uM
Prothrombin [12] = target: T3, Prothrombin; assay: Inhibition of human thrombin at 250 uM
In short: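 Human plasma thrombin was assayed at 37 °C in Tris pH 8.3. IC50 was obtained from a four-parameter logistic fit.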

Prothrombin [13] = target: T3, Prothrombin; assay: Inhibition of thrombin at 100 uM

T2 sequence (P00742 41-179 limits assumed): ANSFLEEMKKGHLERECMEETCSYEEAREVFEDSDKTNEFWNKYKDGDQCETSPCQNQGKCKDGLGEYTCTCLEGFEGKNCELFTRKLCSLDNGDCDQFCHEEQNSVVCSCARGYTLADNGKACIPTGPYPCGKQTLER
T2 sequence (P00742 235-488 limits assumed): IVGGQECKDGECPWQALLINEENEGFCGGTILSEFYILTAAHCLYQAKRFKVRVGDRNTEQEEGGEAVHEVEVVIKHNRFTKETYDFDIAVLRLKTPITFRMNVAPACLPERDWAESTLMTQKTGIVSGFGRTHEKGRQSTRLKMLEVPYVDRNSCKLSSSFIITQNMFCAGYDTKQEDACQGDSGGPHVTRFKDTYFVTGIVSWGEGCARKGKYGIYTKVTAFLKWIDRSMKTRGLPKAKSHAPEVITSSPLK

## N=C(N)Nc1ccc(CC(NS(=O)(=O)Cc2ccccc2)P(=O)(Oc2ccccc2)Oc2ccccc2)cc1 (stereo not drawn)
[1]
  Kapp: 19000 M⁻¹ s⁻¹
Coagulation factor X [2]
  inhibition: 59%

## CC(=O)NC(Cc1ccc(NC(=N)N)cc1)P(=O)(Oc1ccccc1)Oc1ccccc1 (stereo not drawn)
[3]
  IC50: 0.0072 µM
[1]
  Kapp: 1.4e+06 M⁻¹ s⁻¹

## N=C(N)c1ccc(C(NC(=O)OCc2ccccc2)P(=O)(Oc2ccccc2)Oc2ccccc2)cc1 (stereo not drawn)
[1]
  Kapp: 43 M⁻¹ s⁻¹

## CS(=O)(=O)NC(Cc1ccc(NC(=N)N)cc1)P(=O)(Oc1ccccc1)Oc1ccccc1 (stereo not drawn)
[1]
  Kapp: 140000 M⁻¹ s⁻¹
Prothrombin [4]
  IC50: 125 µM
Coagulation factor X [5]
  IC50: 250 µM

## N=C(N)Nc1ccc(CNC(=O)OCc2ccccc2)cc1
[6]
  Ki: > 1000 µM
Plasminogen
  Ki: > 1000 µM
Prothrombin [4]
  Ki: > 1000 µM
Coagulation factor X [5]
  Ki: > 1000 µM

## N=C(N)c1ccc(CCC(NC(=O)OCc2ccccc2)P(=O)(Oc2ccccc2)Oc2ccccc2)cc1 (stereo not drawn)
Homo sapiens [7]
  Ratio IC50: 7
[1]
  Kapp: 140 M⁻¹ s⁻¹
Homo sapiens [8]
  Ratio IC50: 70
Homo sapiens [9]
  Ratio IC50: 20
Homo sapiens [10]
  Ratio IC50: 15

## CCOC(=O)NC(Cc1ccc(NC(=N)N)cc1)P(=O)(Oc1ccccc1)Oc1ccccc1 (stereo not drawn)
[1]
  Kapp: 40000 M⁻¹ s⁻¹

## N=C(N)Nc1ccc(CC(NS(=O)(=O)c2cccc3ccccc23)P(=O)(Oc2ccccc2)Oc2ccccc2)cc1 (stereo not drawn)
[1]
  Kapp: 7300 M⁻¹ s⁻¹

## C[C@H](NC(=O)[C@@H](CO)NS(=O)(=O)Cc1ccccc1)C(=O)NC(Cc1ccc(NC(=N)N)cc1)P(=O)(Oc1ccccc1)Oc1ccccc1 (stereo partly drawn)
[3]
  IC50: 0.004 µM
Coagulation factor X [5]
  IC50: 33.5 µM

## N=C(N)c1ccc(CC(NC(=O)OCc2ccccc2)P(=O)(Oc2ccccc2)Oc2ccccc2)cc1 (stereo not drawn)
[1]
  Kapp: 2000 M⁻¹ s⁻¹
Coagulation factor X [11]
  inhibition: 65%

## CC(C)c1cc(C(C)C)c(S(=O)(=O)NC(Cc2ccc(NC(=N)N)cc2)P(=O)(Oc2ccccc2)Oc2ccccc2)c(C(C)C)c1 (stereo not drawn)
Homo sapiens [7]
  Ratio IC50: 500
[1]
  Kapp: 1600 M⁻¹ s⁻¹
Homo sapiens [8]
  Ratio IC50: 60
Homo sapiens [10]
  Ratio IC50: 80
Prothrombin [12]
  inhibition: 60%

## N=C(N)NCCCC(NC(=O)OCc1ccccc1)P(=O)(Oc1ccccc1)Oc1ccccc1 (stereo not drawn)
Homo sapiens [7]
  Ratio IC50: 35
[3]
  IC50: 0.84 µM
[6]
  IC50: 44 µM
[1]
  Kapp: 100 M⁻¹ s⁻¹
Plasminogen
  IC50: 30 µM
Homo sapiens [8]
  Ratio IC50: 50
Homo sapiens [9]
  Ratio IC50: 0.9
Prothrombin [4]
  IC50: 0.78 µM
Coagulation factor X [11]
  inhibition: 70%

## N=C(N)Nc1ccc(CC(NC(=O)c2ccccc2)P(=O)(Oc2ccccc2)Oc2ccccc2)cc1 (stereo not drawn)
[1]
  Kapp: 2400 M⁻¹ s⁻¹

## C[C@H](NC(=O)[C@@H](CO)NS(=O)(=O)Cc1ccccc1)C(=O)NCc1ccc(NC(=N)N)cc1
[3]
  Ki: 0.016 µM
[6]
  Ki: > 2.5 µM
Prothrombin [13]
  Activity: inactive
Plasminogen
  Ki: 40 µM

## CC(=O)Nc1ccc(OP(=O)(Oc2ccc(NC(C)=O)cc2)C(Cc2ccc(NC(=N)N)cc2)NC(=O)OCc2ccccc2)cc1 (stereo not drawn)
Homo sapiens [7]
  Ratio IC50: 200
[1]
  Kapp: 80000 M⁻¹ s⁻¹
Homo sapiens [8]
  Ratio IC50: 1700
Homo sapiens [9]
  Ratio IC50: 90
Homo sapiens [10]
  Ratio IC50: 23000

## CC(=O)Nc1ccc(OP(=O)(Oc2ccc(NC(C)=O)cc2)C(Cc2ccc(NC(=N)N)cc2)NS(C)(=O)=O)cc1 (stereo not drawn)
Homo sapiens [7]
  Ratio IC50: 550
[1]
  Kapp: 210000 M⁻¹ s⁻¹
Homo sapiens [8]
  Ratio IC50: 1000
Homo sapiens [9]
  Ratio IC50: 700
Coagulation factor X [11]
  inhibition: 55%

## N=C(N)Nc1ccc(CC(NC(=O)OCc2ccccc2)P(=O)(Oc2ccccc2)Oc2ccccc2)cc1 (stereo not drawn)
[1]
  Kapp: 42000 M⁻¹ s⁻¹

Source: ChEMBL document CHEMBL1138351, “Small, potent, and selective diaryl phosphonate inhibitors for urokinase-type plasminogen activator with in vivo antimetastatic properties” (J Med Chem, 2007)
